In test [1] the test system is Hippocampus. As to the kind of experiment: Decrease in amplitude of populations spikes in Sprague-Dawley rat hippocampal CA1 region at 10 uM after 10 mins of compound wash out. In kind it is functional. More on the design: scale not given: the % may be the effect or the level left. The essentials: (§1)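 Male Sprague–Dawley rats (75–150 g) were halothane-anesthetized and decapitated. Coronal hippocampal slices were cut in ice-cold carbogenated aCSF and rested 1 h at room temperature. Extracellular field PS were recorded in CA1 after at least 15 min of stable baseline. Compound (10 mM DMSO stock, diluted ≥1000-fold in aCSF) was bath-perfused, then washed out. Amplitude was normalized to the mean of 4–5 pre-drug responses; mean ± SE, paired t-test.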

For test [2], the system named is Hippocampus. As to the kind of experiment: Cognitive enhancing effect in Sprague-Dawley rat hippocampal CA1 region assessed as increase in amplitude of populations spikes at 10 uM in presence of CGP-55845 relative to basal level. In kind it is functional. The essentials:
(§2)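 CA1 field PS were recorded extracellularly in coronal hippocampal slices from male Sprague–Dawley rats (75–150 g), kept in carbogenated aCSF. Receptor antagonists (d-tubocurarine, atropine, CGP55845 or 8-cyclopentyl-theophylline) were bath-perfused together with the compound, which was diluted ≥1000-fold from a 10 mM DMSO stock. PS amplitude was normalized to the mean of 4–5 responses before drug; mean ± SE, Student's t-test.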

The test system of test [3] is Hippocampus. As to the kind of experiment: Decrease in amplitude of populations spikes in Sprague-Dawley rat hippocampal CA1 region. In kind it is functional, tissue-based. In short, it runs like this:
as §1

Test [4] deals with Hippocampus. As to the kind of experiment: Cognitive enhancing effect in Sprague-Dawley rat hippocampal CA1 region assessed as increase in amplitude of populations spikes at 10 uM in presence of CPT relative to basal level. Format: functional. In short, it runs like this: as §2
In test [5] the test system is Hippocampus. Put plainly: Decrease in amplitude of populations spikes in Sprague-Dawley rat hippocampal CA1 region at 10 uM. In kind it is functional. Set-up: scale not given: the % may be the effect or the level left. In short, it runs like this: as §1
Test [6] concerns Hippocampus. As to the kind of experiment: Cognitive enhancing effect in Sprague-Dawley rat hippocampal CA1 region assessed as increase in amplitude of populations spikes at 10 uM. Format: functional. The essentials: as §1
The test system of test [7] is Hippocampus. Put plainly: Cognitive enhancing effect in Sprague-Dawley rat hippocampal CA1 region assessed as increase in amplitude of populations spikes at 1 uM. In kind it is functional. The essentials:
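Male Sprague-Dawley rats (75–150 g) anesthetized with halothane and decapitated. 400 µm coronal hippocampal slices cut in ice-cold carbogenated aCSF, then held 1 h at room temperature. Extracellular field recording of evoked population spikes in CA1. After at least 15 min of stable baseline, analogs (10 mM DMSO stocks, diluted ≥1000-fold in aCSF) were bath-perfused. Amplitude normalized to the mean of 4–5 pre-drug responses.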

Test [8] relates to Hippocampus. As to the kind of experiment: Cognitive enhancing effect in Sprague-Dawley rat hippocampal CA1 region assessed as increase in amplitude of populations spikes at 10 uM after 20 mins of compound wash out. In kind it is functional. In short, it runs like this: as §1
Test [9] concerns Hippocampus. Put plainly: Cognitive enhancing effect in Sprague-Dawley rat hippocampal CA1 region assessed as increase in amplitude of populations spikes at 10 uM in presence of atropine. In kind it is functional. In short, it runs like this: as §2
Test [10] concerns Hippocampus. As to the kind of experiment: Cognitive enhancing effect in Sprague-Dawley rat hippocampal CA1 region assessed as amplitude of populations spikes at 10 uM in presence of d-tubocurarine. Format: functional. The essentials:
as §2

For test [11], the system named is Hippocampus. Put plainly: Cognitive enhancing effect in Sprague-Dawley rat hippocampal CA1 region assessed as increase in amplitude of populations spikes. In kind it is functional, tissue-based. The essentials: as §1
Test [12] has as its system Hippocampus. As to the kind of experiment: Cognitive enhancing effect in Sprague-Dawley rat hippocampal CA1 region assessed as increase in amplitude of populations spikes at 100 uM. Format: functional.

In the case of `Cn1c(=O)c2c(ncn2CCCC(=O)N2CCCCC2=O)n(C)c1=O`, the Activity was 91.1% in test [1]; 10.6% in test [2]; “Dose-dependent effect” in [3]; -27.6% in test [4]; -25.9% in [5]. Besides, the response in test [3] was half-maximal at 60 nM (EC50).

In the case of `Cn1c(=O)c2c(ncn2CC(=O)N2CCCCCC2=O)n(C)c1=O`, the Activity in test [6] was determined as 42.4%.

With `Cn1c(=O)c2c(ncn2CC(=O)N2CCCC2=O)n(C)c1=O`, the Activity in [6] is 6.4%.

As for `CC[C@@]1(O)C(=O)OCc2c1cc1n(c2=O)Cc2cc3ccccc3nc2-1` [CAMPTOTHECIN], the Activity in test [7] is recorded as 51.6%.

As to `Cn1c(=O)c2c(ncn2CCC(=O)N2CCCCCC2=O)n(C)c1=O`, the Activity in [6] came out at 40.9%.

Take `C[C@H](NC[C@H](O)CP(=O)(O)Cc1ccccc1)c1ccc(Cl)c(Cl)c1`: in test [7], the Activity turned out to be 53.8%.

In the case of `Cn1c(=O)c2c(ncn2CCCC(=O)N2CCCCCC2=O)n(C)c1=O`, the Activity in test [6] is on record as 56.5%; in test [2], 32.7%; in test [8], 45.8%; in test [9], 0.2%; in [4] it was 47.9%; in test [10] it was -2.5%. Moreover, in [11], the Activity result is “Dose-dependent effect”. In addition, the EC50 in test [11] worked out at 2000 nM.

For `Cn1c(=O)c2c(ncn2CCCC(=O)N2CCCC2=O)n(C)c1=O`, the Activity in [6] is 6.4%.

Take `COc1cc2c3cc1Oc1cc(ccc1O)C[C@@H]1c4c(cc(OC)c(O)c4Oc4ccc(cc4)C[C@@H]3N(C)CC2)CC[N+]1(C)C.[Cl-]`: in [12], the Activity amounted to 1.8%.

What is called EC50 is the midpoint of the concentration-response curve.
